Published values of several laboratories.
Target: Tyrosine-protein kinase HCK (HCK, Homo sapiens, UniProt P08631)

With `Cn1cncc1[C@@](O)(COc1ccc(C#N)cc1-c1ccc(OC(F)(F)F)cc1)c1ccc(C#N)cc1` the remaining binding was 100% (cell-free assay, competition with immobilised ligand; 1 µM).
With `O=c1[nH]c2ccccc2n1C1CCN(Cc2ccc(-c3[nH]c4cc5ncnc5cc4nc3-c3ccccc3)cc2)CC1` the remaining signal was 99.6% (cell-free assay; 0.5 µM).
`Cn1cc(-c2cc(F)cc(N3CCn4c(cc5c4CCCC5)C3=O)c2CO)cc(Nc2ccc(N3CCN(C4COC4)CC3)cn2)c1=O` has an inhibition of 9% (enzyme activity, inhibitor; 0.1 µM).
The remaining activity of `CC(C)(C)c1cc(C=C(C#N)C#N)cc(Br)c1O` is reported as 66.1% (enzyme activity, inhibitor; 0.5 µM).
`COc1ncccc1-c1cnn2ccc(N3CCN(C(=O)OC(C)C)CC3)nc12` gave a remaining binding of 60% (binding, competition with immobilised ligand; 1 µM).
`Nc1ncc(-c2nc(N3CCOCC3)nc(N3CCOCC3)n2)c(C(F)F)n1` has a remaining binding of 77% (binding, competition with immobilised ligand; 10 µM).
`Cn1cc(-c2cccc(N3CCc4c(sc5c4CC(C)(C)C5)C3=O)c2CO)cc(Nc2ccncn2)c1=O` has an inhibition of 6% (enzyme activity, inhibitor; 1 µM).
For `COc1cc(Nc2ncc(F)c(Nc3ccc4c(n3)NC(=O)C(C)(C)O4)n2)cc(OC)c1OC`, the inhibition was 98% (binding, competition with immobilised ligand; 10 µM).
With `Cc1nn(C)cc1-c1nc2c(N3CCN(Cc4ccc(Cl)cc4)CC3)c(Cl)cnc2[nH]1` the remaining binding was 100% (binding, competition with immobilised ligand; 1 µM).
For `N#CC1(c2ccccn2)CCN(Cc2cc(C(=O)O)c(=O)n3ccccc23)CC1`, the remaining binding was 100% (cell-free assay, competition with immobilised ligand; 1 µM).
